Bioassay records from PubChem BioAssay.
A selection: hits, their analogues and other compounds. The true share with any hit is near 2%.
LMPTP inh: LMPTP phosphatase inhibitors, primary screen, biochemical, fluorescence intensity, uHTS | Low molecular weight phosphotyrosine protein phosphatase (Homo sapiens), P24666 | recombinant LMPTP-A, OMFP fluorogenic substrate | inhibition, % at 20 µM | actives 0.22% (n = 360,000);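 active means compounds that cut the enzyme signal by at least half of the control window in the single-dose screen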;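 further: plate controls were DMSO wells with enzyme plus substrate for no effect and substrate without enzyme for full effect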
Target sequence (P24666 whole entry, looked up): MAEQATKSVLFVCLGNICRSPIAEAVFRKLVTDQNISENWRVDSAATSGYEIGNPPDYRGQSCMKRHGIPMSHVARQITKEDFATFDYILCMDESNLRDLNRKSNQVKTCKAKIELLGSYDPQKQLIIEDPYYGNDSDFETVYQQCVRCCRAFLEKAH
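Test system: LMPTP-A, protein tyrosine phosphatase of low molecular weight; Input: 0.625 nM enzyme; Incubation: 50 min dark incubation at room temperature; Signal: endpoint fluorescence intensity from OMFP dephosphorylation; Read-out basis: % inhibition versus control wells.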
CSN inh: inhibitors of CSN-mediated cullin deneddylation, primary screen, biochemical, fluorescence polarization, uHTS; inhibition, % at 12.5 µM; AID 651999, 2013; actives 0.38% (n = 360,000); Purified CSN, SCF-Nedd8-OG deneddylation;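 active means pattern-corrected inhibition above about 35%, with an unprinted fluorescence ratio check between 0.5 and 1.5, limit read from the data, passing the limit was not always enough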;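 further: 0% = enzyme with substrate and 100% = substrate without enzyme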
Target sequence (Q92905 whole entry, looked up, one chain of several): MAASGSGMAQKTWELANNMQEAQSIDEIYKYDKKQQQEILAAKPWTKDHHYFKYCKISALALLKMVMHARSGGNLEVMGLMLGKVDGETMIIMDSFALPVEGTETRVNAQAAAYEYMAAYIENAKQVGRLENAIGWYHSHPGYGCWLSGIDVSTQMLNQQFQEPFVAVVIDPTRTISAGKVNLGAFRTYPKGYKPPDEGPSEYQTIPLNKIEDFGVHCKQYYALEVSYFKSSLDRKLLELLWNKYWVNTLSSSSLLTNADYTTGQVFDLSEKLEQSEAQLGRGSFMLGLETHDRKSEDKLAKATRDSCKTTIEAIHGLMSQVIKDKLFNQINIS
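Assay system: purified human Csn5 enzyme expressed in HEK293T cells; Input: 0.24 nM Csn5 enzyme, final concentration; Reagent: 10 nM SCFSkp2-Nedd8OG; Compound dosing: 12.5 µM single point; Times: reaction 90 min, room temperature; Technique: fluorescence polarization readout.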
SUMO1 PPI mod: modulators of SUMO1 protein-protein interactions, primary screen, biochemical, uHTS. AID 602429, 2012. Small ubiquitin-related modifier 1 (Homo sapiens), P63165. SUMO1 binding to a labelled peptide, TR-FRET, 1 h. actives 0.33% (n = 360,000). inhibition, % at 20 µM; in the data active means inhibition above about 37%
DNMT1 inh: human DNMT1 methyltransferase inhibitors, primary screen, biochemical, molecular beacon, fluorescence, HinP1I cleavage, uHTS. inhibition (reported as % activation of signal), % at 10 µM. actives 0.83% (n = 360,000). AID 588458, 2011
STEP block: STEP phosphatase inhibitors, primary screen, biochemical, fluorescence intensity, uHTS | Tyrosine-protein phosphatase non-receptor type 5 (Homo sapiens), P54829 | inhibition, % at 20 µM | recombinant STEP, OMFP fluorogenic substrate | actives 0.25% (n = 360,000) | AID 588621, 2011;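 active means inhibition at 20 µM, scaled per plate between control wells, above about 37%, limit read from the data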;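 further: 0% = DMSO with enzyme and substrate and 100% = substrate only without enzyme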
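Also added – OMFP at 25 µM · Test system – STEP tyrosine phosphatase · Technique – FITC-channel fluorescence of OMFP product · Schedule – 20 min at room temperature, dark · Evaluation – control-normalized % inhibition with plate pattern correction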
Scp-1 inhibitor: Scp-1 phosphatase inhibitors, primary screen, biochemical, colorimetric, uHTS | inhibition, % at 20 µM | Recombinant Scp1, phosphopeptide, malachite green phosphate absorbance | actives 0.88% (n = 340,000);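 active means inhibition above about 50% at 20 µM, limit read from the data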;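 further: plate controls were DMSO wells with enzyme for no effect and wells lacking enzyme for full effect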
Target sequence (Q9GZU7 76-261 limits assumed): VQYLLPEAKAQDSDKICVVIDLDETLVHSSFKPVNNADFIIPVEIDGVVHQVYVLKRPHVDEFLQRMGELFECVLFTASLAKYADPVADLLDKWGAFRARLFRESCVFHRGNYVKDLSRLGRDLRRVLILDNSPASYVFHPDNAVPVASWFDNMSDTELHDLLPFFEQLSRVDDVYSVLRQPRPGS
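Assay system: SCP-1 catalytic fragment, aa 76-261 | Buffer or medium: Tris acetate buffer pH 5.5 with MgCl2 and Tween-20 | Compound: One concentration, 20 µM, with 1.0% DMSO | Also added: Phospho 17-mer peptide substrate | Signal: Absorbance at 630 nm | Incubation: 45 min enzyme reaction at room temperature | Measure: % inhibition of SCP-1 phosphate liberation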
Beacon interf DR: spectral interference with molecular beacon fluorescence, dose response, artefact control for DNMT1 inhibitor project, biochemical, fluorescent molecular beacon; IC50, µM; 200 tested, under 10 active; shares compounds with DNMT1 inh; AID 602382, 2012; spectral interference counter-screen; call rule not given here
DNMT1 inh conf: DNMT1 methyltransferase inhibitor retest, confirmation, biochemical, molecular beacon, fluorescence, single concentration | shares compounds with DNMT1 inh | DNMT1 molecular beacon HinP1I cleavage | inhibition, % at 10 µM | actives 8% (n = 2,300) | AID 602385, 2012;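 active means average inhibition of at least 30% in the single-concentration confirmation test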
DNMT1 interf: counter-screen for DNMT1 inhibitors: spectral interference | DNMT1 molecular beacon spectral interference counterscreen, fluorescence 485/520 | AID 602387 | activation (fluorescence interference), % at 10 µM | shares compounds with DNMT1 inh | actives 1% (n = 2,300);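 active means activation of at least 30% at 10 µM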;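 further: DNMT1 catalytic domain with a HinP1I cleavage step and a FAM/dabcyl DNA beacon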
CSN deneddyl val: Csn5 deneddylation inhibitors, confirmation, biochemical, fluorescence polarization, single concentration, SCF-Nedd8OG substrate; shares compounds with CSN inh; Csn5 deneddylation of SCF-Nedd8OG, 90 min; inhibition, % at 16.6 µM; actives 62% (n = 540);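 further: 0% = DMSO with enzyme and 100% = no enzyme wells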
MMP-2 counter: MMP-2 protease inhibition counter-screen, confirmation, counter-screen for CSN deneddylation inhibitor project, biochemical, fluorescence, single concentration; shares compounds with CSN inh; recombinant MMP-2, FRET substrate fluorescence, 60 min; inhibition, % at 16.6 µM; actives 33% (n = 540); AID 720655, 2013;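 active means corrected plate-normalized z-score of 5 or more, or -5 or less, or inhibition of 15% or more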;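 further: plate controls were DMSO wells with enzyme for no effect and buffer wells lacking MMP-2 for full effect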
Thrombin counter: counter-screen for CSN deneddylation inhibitors: bovine thrombin inhibition; bovine thrombin cleavage of Ub4-pepOG, fluorescence polarization; inhibition, % at 16.6 µM; actives 49% (n = 540); shares compounds with CSN inh;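 active means inhibition at or above a set limit, with a fluorescence interference ratio between 0.5 and a set maximum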
Active calls of the source: *. Unless noted, no stated cut-off is given here; in the data, active means inhibition above about 50%; inactive means the rest.

What do the screens show for `CC1(C)OC(c2ccccc2)=C/C(=C/C=C2C(=O)NC(=S)NC2=O)O1`?
Scp-1 inhibitor: -5

Results for CN1C(=O)/C(=C\c2ccc(Br)s2)C(=O)NC1=S ?
LMPTP inh: 6; CSN inh: 11; SUMO1 PPI mod: 14; DNMT1 inh: 0; STEP block: 6; Scp-1 inhibitor: 0

Results for CCCCN1C(=O)/C(=C/c2ccc(N(C)C)cc2)C(=O)N(Cc2ccco2)C1=O ?
LMPTP inh: 3; CSN inh: 132*; SUMO1 PPI mod: 7; DNMT1 inh: 80*; STEP block: -4; Scp-1 inhibitor: 22; DNMT1 inh conf: 1; DNMT1 interf: -1; CSN deneddyl val: 86*; MMP-2 counter: 4; Thrombin counter: 14

What do the screens show for `O=C1c2ccccc2-c2cccc3cccc1c23`?
LMPTP inh: 11; CSN inh: 8; SUMO1 PPI mod: -15; DNMT1 inh: 54*; STEP block: 6; Scp-1 inhibitor: 49; Beacon interf DR: >99; DNMT1 inh conf: 35*; DNMT1 interf: 2

What do the screens show for `O=P(Nc1cccc(Cl)c1)(Oc1ccccc1)Oc1ccccc1`?
LMPTP inh: 4; CSN inh: 2; SUMO1 PPI mod: 7; DNMT1 inh: -7; STEP block: -1; Scp-1 inhibitor: -8

What do the screens show for `CC(C)c1ccc(N2C(=O)NC(=O)/C(=C/C=C/c3ccco3)C2=O)cc1`?
LMPTP inh: 0; CSN inh: 135*; SUMO1 PPI mod: 12; DNMT1 inh: 86*; STEP block: 4; Scp-1 inhibitor: 2; DNMT1 inh conf: 10; DNMT1 interf: 5; CSN deneddyl val: 0; MMP-2 counter: 2; Thrombin counter: 52*

What do the screens show for `CCCCC1(CCC)C(=O)NC(=S)NC1=O`?
LMPTP inh: 0; CSN inh: -3; SUMO1 PPI mod: 1; DNMT1 inh: -3; STEP block: 0; Scp-1 inhibitor: -1

What do the screens show for `Cc1ccc(N2C(=O)NC(=O)/C(=C\c3cn(CC(=O)O)c4ccccc34)C2=O)cc1`?
LMPTP inh: 2; CSN inh: 4; SUMO1 PPI mod: -2; DNMT1 inh: 6; STEP block: -1; Scp-1 inhibitor: -8

Results for Cn1cccc1/C=C1/C(=O)NC(=S)N(Cc2ccc(F)cc2)C1=O ?
LMPTP inh: 15; CSN inh: 8; SUMO1 PPI mod: 64*; DNMT1 inh: 91*; STEP block: 1; Scp-1 inhibitor: 11; Beacon interf DR: >99; DNMT1 inh conf: 105*; DNMT1 interf: -5

How did Cc1cc(C)cc(N2C(=O)NC(=O)/C(=C\C=C\c3ccco3)C2=O)c1 do in these assays?
LMPTP inh: 2; CSN inh: 59*; SUMO1 PPI mod: 4; DNMT1 inh: 74*; STEP block: 2; Scp-1 inhibitor: 4; DNMT1 inh conf: 2; DNMT1 interf: -3; CSN deneddyl val: 59*; MMP-2 counter: 6; Thrombin counter: 24*

Results for CN1/C(=C\C=C2C(=O)NC(=S)NC2=O)C(C)(C)c2ccccc21 ?
LMPTP inh: 20; CSN inh: -105; SUMO1 PPI mod: -35; DNMT1 inh: 81*; STEP block: -61; Scp-1 inhibitor: 0; DNMT1 inh conf: 55*; DNMT1 interf: 51*

How did CCCCN1C(=O)/C(=C/C=C/c2ccco2)C(=O)NC1=S do in these assays?
LMPTP inh: 6; CSN inh: 89*; SUMO1 PPI mod: 24; DNMT1 inh: 107*; STEP block: 15; Scp-1 inhibitor: 74*; Beacon interf DR: >99; DNMT1 inh conf: 23; DNMT1 interf: -3; CSN deneddyl val: -60; MMP-2 counter: -5; Thrombin counter: 67*

Results for CN1C(=O)NC(=O)/C(=C/c2ccc([N+](=O)[O-])s2)C1=O ?
LMPTP inh: 3; CSN inh: 4; SUMO1 PPI mod: 29; DNMT1 inh: 10; STEP block: 6; Scp-1 inhibitor: 2

How did C1CCC2CCCCC2C1 (configuration not stated) do in these assays?
LMPTP inh: 0; CSN inh: -1; SUMO1 PPI mod: 2; DNMT1 inh: 23; STEP block: 1; Scp-1 inhibitor: -6

How did CC(=O)NC1C(OC(=O)Cc2ccccc2)OC(COC(C)=O)C(OC(C)=O)C1OC(C)=O (configuration not stated) do in these assays?
LMPTP inh: 1; CSN inh: 5; SUMO1 PPI mod: -2; DNMT1 inh: -5; STEP block: 0; Scp-1 inhibitor: -10

How did CCN1CC2([N+](=O)[O-])CC=C(Cl)C([N+](=O)[O-])(C1)C2 (configuration not stated) do in these assays?
LMPTP inh: 1; CSN inh: 4; SUMO1 PPI mod: -1; DNMT1 inh: -2; STEP block: 0; Scp-1 inhibitor: 6
